High-throughput results from PubChem.
This is a sample that favours compounds with a hit; in the whole collection about 1.7% have one here.
LMPTP block: LMPTP phosphatase inhibitors, primary screen, biochemical, fluorescence intensity, uHTS; Low molecular weight phosphotyrosine protein phosphatase (Homo sapiens), P24666; recombinant LMPTP-A, OMFP fluorogenic substrate; inhibition, % at 20 µM; 0.22% of 360,000 active; AID 651560, 2012;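 active = compounds that cut the enzyme signal by at least half of the control window in the single-dose screen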
Target sequence (P24666 whole entry, looked up): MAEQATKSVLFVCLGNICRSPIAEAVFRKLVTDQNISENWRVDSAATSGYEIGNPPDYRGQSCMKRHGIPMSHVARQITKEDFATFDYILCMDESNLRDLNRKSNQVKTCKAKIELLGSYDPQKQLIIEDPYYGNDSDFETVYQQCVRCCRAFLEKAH
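Buffer or medium: Bis-Tris pH 6.0, DTT, detergent; Assay system: LMPTP-A enzyme; Quantity: 0.625 nM enzyme; Detection: endpoint fluorescence intensity; Times: 50 min dark incubation at room temperature; Controls: substrate-only low control, DMSO enzyme-plus-substrate high control; Doses: single 20 µM dose; Read-out: percent inhibition versus substrate-only and uninhibited controls; Reagent: 400 µM OMFP.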
STEP block: STEP phosphatase inhibitors, primary screen, biochemical, fluorescence intensity, uHTS | recombinant STEP, OMFP fluorogenic substrate | inhibition, % at 20 µM | 0.25% of 360,000 active | AID 588621, 2011;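 active = inhibition at 20 µM, scaled per plate between control wells, above about 37%, limit read from the data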
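Measure: Control-normalized % inhibition with plate pattern correction | Test system: STEP phosphatase, cell-free reaction | Medium: pH 6.0 Bis-Tris with DTT and Tween 20 | Technique: Fluorescence, 480/540 nm | Times: Reaction 20 min, ambient temperature | Doses: Single compound dose of 20 µM, 1% DMSO final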
Scp-1 inhibitor: Scp-1 phosphatase inhibitors, primary screen, biochemical, colorimetric, uHTS. Carboxy-terminal domain RNA polymerase II polypeptide A small phosphatase 1 (Homo …. Recombinant Scp1, phosphopeptide, malachite green phosphate absorbance. inhibition, % at 20 µM. 0.88% of 340,000 active. AID 493091, 2011;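 active = inhibition above about 50% at 20 µM, limit read from the data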
Target sequence (Q9GZU7 76-261 limits assumed): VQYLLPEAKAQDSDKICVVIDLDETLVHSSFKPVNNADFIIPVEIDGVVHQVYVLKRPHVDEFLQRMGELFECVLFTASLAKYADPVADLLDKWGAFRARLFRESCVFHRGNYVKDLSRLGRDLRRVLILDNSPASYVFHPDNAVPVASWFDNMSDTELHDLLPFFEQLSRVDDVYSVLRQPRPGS
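Incubation: 45 min enzyme reaction at room temperature / System: truncated SCP-1 phosphatase (76-261aa) / Reagent: Phospho 17-mer peptide substrate / Buffer or medium: Acidic Tris acetate buffer with magnesium and detergent / Signal: absorbance at 630 nm / Doses: one concentration, 20 µM, with 1.0% DMSO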
DNMT1 block: human DNMT1 methyltransferase inhibitors, primary screen, biochemical, molecular beacon, fluorescence, HinP1I cleavage, uHTS. inhibition (reported as % activation of signal), % at 10 µM. 0.83% of 360,000 active. DNA (cytosine-5)-methyltransferase 1 (Homo sapiens), P26358. AID 588458, 2011; in the data active = inhibition above about 50%
SUMO1-SIM PPI: modulators of SUMO1 protein-protein interactions, primary screen, biochemical, uHTS; SUMO1 binding to a labelled peptide, TR-FRET, 1 h; inhibition, % at 20 µM; 0.33% of 360,000 active; AID 602429, 2012; in the data active = inhibition above about 37%
Target sequence (P63165 whole entry, looked up): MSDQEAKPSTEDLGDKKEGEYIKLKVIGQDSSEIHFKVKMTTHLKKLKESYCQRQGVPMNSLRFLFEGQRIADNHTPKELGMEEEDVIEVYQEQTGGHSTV
Each line names hits and unclear results; the compound was inactive in the other large screens.

N=c1c(C(=O)NCc2ccco2)cc2c(=O)n3ccccc3nc2n1CCc1ccccc1	LMPTP block 54.7
Nc1ccc(-c2nc3ccc(N)cc3[nH]2)cc1	none
COc1ccc(NC(=O)N(C)C[C@H]2Oc3ccc(NS(=O)(=O)c4cn(C)cn4)cc3C(=O)N([C@H](C)CO)C[C@@H]2C)cc1	none
CCOC(=O)N1CCC(N(CCN(C)C)C(=S)Nc2cccc(C)c2)CC1	none
O=C(Nc1ccccc1)NN(C(=O)CCl)c1ccccc1	SUMO1-SIM PPI 69.9
N#Cc1c(NC(=O)c2ccccc2Cl)n(Cc2ccccc2)c2nc3ccccc3nc12	DNMT1 block 54, SUMO1-SIM PPI 56
O=C1NC[C@@H](CCCCN2C[C@H](Cc3ccc(O)cc3)N(CCc3ccc(O)cc3)C(=O)C2=O)N(CCc2ccc(O)cc2)C1=O	SUMO1-SIM PPI 43.8 (no result: STEP block, Scp-1 inhibitor, DNMT1 block)
CC(C)(C)C1CCN2CCCC(c3ccccc3)(C1)C2=O (centres undefined)	none (no result: STEP block, Scp-1 inhibitor, DNMT1 block)
Nc1cc2nsnc2cc1Br	DNMT1 block 111, SUMO1-SIM PPI 80
CC[n+]1c(C)sc2c(C)cc(C)cc21	none
C[C@@H]1CN([C@@H](C)CO)S(=O)(=O)c2ccc(Br)cc2O[C@H]1CN(C)C(=O)Nc1ccc2c(c1)OCO2	none (no result: Scp-1 inhibitor)
CC1(C)C(=O)Nc2ccccc2N1C(=O)COc1ccc(C#N)cc1	none
COc1cc(-c2nnc(SCc3cc(=O)oc4cc(O)c(O)cc34)o2)cc(OC)c1OC	LMPTP block 62.6, Scp-1 inhibitor 72.8, DNMT1 block 63.6
COCCNc1nc(-c2ccc(OC)cc2C)c2sc(-c3ccccc3)cc2n1	none (no result: Scp-1 inhibitor)
O=C(/C=C/c1ccco1)NC(=S)Nc1cccc(C(=O)O)c1	Scp-1 inhibitor 64.5
Cn1c(N)nc(N)c(NC=O)c1=O	none (no result: Scp-1 inhibitor)
O=C(O)c1cc(O)c2c(c1)[C@@H]([C@H]1c3cc(C(=O)O)cc(O)c3C(=O)c3c(O[C@@H]4O[C@H](CO)[C@@H](O)[C@H](O)[C@H]4O)cccc31)c1cccc(O[C@@H]3O[C@H](CO)[C@@H](O)[C@H](O)[C@H]3O)c1C2=O	Scp-1 inhibitor 85.8 (no result: LMPTP block, STEP block, DNMT1 block, SUMO1-SIM PPI)
Cc1ccc(S(=O)(=O)N(CC(=O)N/N=C/c2ccco2)Cc2ccccc2)cc1	none
CN(C)c1nc(N)nc(/C(C#N)=C/C2CC3C=CC2C3)n1 (centres undefined)	LMPTP block 67.0
COc1ccc(OCC(=O)OCC(=O)Nc2ccc3[nH]c(=O)[nH]c3c2)cc1	SUMO1-SIM PPI 62
C/C(=N\NS(=O)(=O)c1ccc(Cl)c([N+](=O)[O-])c1)c1ccc(C)o1	LMPTP block 54.6
O=C1CC2(CCN(C(=O)c3cccc([N+](=O)[O-])c3)CC2)Oc2ccccc21	none
Cc1cc(O)c2c(c1O)C(=O)[C@]13C(=C2O)C(=O)[C@@H]2[C@@H](O)[C@H]1[C@@H]1[C@H](O)[C@H]3C(=O)C3=C(O)c4c(O)cc(C)c(O)c4C(=O)[C@]312	LMPTP block 88, STEP block 43, Scp-1 inhibitor 58, DNMT1 block 95, SUMO1-SIM PPI 103
Cc1cccc(C)c1NC(=O)/C(C#N)=C/c1ccc(-c2ccc(C(=O)O)cc2)o1	none
CCCOc1ccc(/C=C/C(=O)N2CCN(C(=O)c3ccco3)CC2)cc1OC	none (no result: Scp-1 inhibitor)
O=C(CNC(=O)c1ccco1)NCC(=O)OCc1ccccc1Cl	none
COc1cc(NC(=O)Nn2cnnc2)cc(OC)c1OC	none
CCC1(c2ccccc2)NC(=O)N(CC(=O)NCc2ccncc2)C1=O (centres undefined)	none
CCOC(=O)C1=C(C)N(C)C(=O)NC1c1cccc(O)c1 (centres undefined)	SUMO1-SIM PPI 56
CC1=NN(c2ccc(C(=O)O)c(N)c2)C(=O)C1	none
Cc1[nH]c(=O)c(C#N)cc1-c1csc(-c2ccccc2)n1	LMPTP block 60
Cc1cc(=O)oc2cc(OCC(=O)Nc3ccccc3C(N)=O)c(Cl)cc12	SUMO1-SIM PPI 62
CCCOc1ccc(C(=O)NC(=S)N2CCN(c3ncc4c(=O)c(C(=O)O)cn(CC)c4n3)CC2)cc1	LMPTP block 70 (no result: Scp-1 inhibitor)
COc1ccccc1C(=O)N/N=C(\C)c1ccc(NC(=O)Cc2ccccc2)cc1	SUMO1-SIM PPI 44
CCCCCCCCCC[n+]1cccc2c3ccccc3ccc21	Scp-1 inhibitor 65.4
COC1=CC(=O)c2nc(Cl)ccc2C1=O	DNMT1 block 85.0, SUMO1-SIM PPI 44.9 (no result: Scp-1 inhibitor)
CC[n+]1c(/C=C2\Sc3ccccc3N2C)ccc2cccc(C)c21	LMPTP block 80.8
CCN1CCN(C(CCc2ccccc2)C(=O)NC2CCCCC2)CC1 (centres undefined)	none (no result: Scp-1 inhibitor)
COC(=O)C1=C(C)N(Cc2ccccc2)C(=NCCc2cccnc2)N[C@H]1c1ccc(Br)cc1	Scp-1 inhibitor 57
Fc1ccc2[nH]c3c(NCc4ccccc4)ncnc3c2c1	none
NC(=O)c1cc(N2C(=O)C=CC2=O)ccc1Cl	none
CN(C)c1ccccc1-c1cc(NC=O)c2ncc(-c3cccc(C(F)(F)F)c3)n2c1	DNMT1 block active (no result: Scp-1 inhibitor)
COc1ccccc1Nc1nn2c(=O)c3ccc(C(=O)NCc4cccnc4)cc3nc2s1	DNMT1 block 51, SUMO1-SIM PPI 47 (no result: Scp-1 inhibitor)
COc1ccccc1-n1nnnc1SCC(=O)Nc1ccc(C)c(N)c1	none
CCCCNc1nc2c(S(=O)(=O)c3ccccc3)nnn2c2ccccc12	none
COc1ccc(-c2cc3ncnc(Cl)c3s2)cc1	none
C=Cc1cnc([N+](=O)[O-])n1C	none (no result: Scp-1 inhibitor)
Cc1cccc(OCC(=O)Nc2ccccc2N2CCCCC2)c1	SUMO1-SIM PPI 41.0
Cn1c(=O)c2cc(NC(=O)NCCc3cccs3)ccc2n1C/C=C/c1ccccc1	none (no result: Scp-1 inhibitor)
CCN(CC)S(=O)(=O)c1cccc(N=NC2=C(O)CCCC2=O)c1	none
